Calls of active or inactive are those of the source. No cut-off for these calls is given here.
Tests used:
[1] = molecular target: T1, NAD-dependent protein deacetylase sirtuin-2 (Homo sapiens, UniProt Q8IXJ6); experiment: Inhibition of recombinant His-tagged SIRT2 (56 to 356 residues) (unknown origin) expressed in Escherichia coli Transetta(DE3) using AcIQF as substrate preincubated for 30 mins followed by substrate and NAD+ addition measured after 2 hrs by fluorescence assay
T1 sequence (Q8IXJ6 whole entry): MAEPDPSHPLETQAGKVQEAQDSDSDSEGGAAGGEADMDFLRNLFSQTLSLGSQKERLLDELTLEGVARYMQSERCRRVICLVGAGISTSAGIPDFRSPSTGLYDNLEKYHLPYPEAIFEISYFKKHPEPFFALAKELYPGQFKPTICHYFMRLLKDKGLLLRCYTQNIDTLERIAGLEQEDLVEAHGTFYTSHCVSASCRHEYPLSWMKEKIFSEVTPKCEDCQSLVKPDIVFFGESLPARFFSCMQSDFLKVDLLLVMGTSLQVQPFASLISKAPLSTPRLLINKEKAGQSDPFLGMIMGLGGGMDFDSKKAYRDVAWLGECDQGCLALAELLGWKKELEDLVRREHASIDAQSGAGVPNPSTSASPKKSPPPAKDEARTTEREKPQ

NCI-H441 [2] = experiment: Induction of apoptosis in human NCI-H441 cells assessed as late apoptotic cells at 30 uM after 48 hrs by Annexin V-FITC/propidium iodide staining based flow cytometry (reference value: 7.25%); format: functional
NCI-H441 [3] = experiment: Induction of apoptosis in human NCI-H441 cells assessed as early apoptotic cells at 30 uM after 48 hrs by Annexin V-FITC/propidium iodide staining based flow cytometry (reference value: 2.47%); format: functional
NCI-H441 [4] = experiment: Antiproliferative activity against human NCI-H441 cells assessed as reduction in EdU incorporation at 30 uM after 48 hrs by DAPI staining based fluorescence microscopic method; format: functional, cell-based
Summary of the method: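 Cells in 96-well plates treated with DMSO vehicle or compound (30 μM) for 48 h. Proliferation measured by EdU incorporation kit per manufacturer. EdU and DAPI nuclear fluorescence imaged on a high-content reader.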

NCI-H441 [5] = experiment: Anticlonogenic activity against human NCI-H441 cells at 3 to 30 uM after 2 weeks by crystal violet staining based assay; format: functional, cell-based
Summary of the method: (§1)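 Cells seeded at 5,000 per well in six-well plates and exposed to DMSO vehicle or compound for 2 weeks, with agents replaced every 3 days. Cells then fixed with methanol and stained with 0.05% crystal violet (w/v).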

NCI-H441 [6] = experiment: Anti-invasive activity against human NCI-H441 cells after 48 hrs by crystal violet staining based transwell assay; format: functional, cell-based
Summary of the method: (§2)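 H441 cells in serum-free RPMI1640 seeded at 5 × 10⁴/100 μL into Matrigel-precoated insert upper chambers, with DMSO vehicle or compound in serum-free medium above. Lower chambers held RPMI1640 complete medium. After 48 h, invaded cells fixed with methanol and stained with 0.05% crystal violet (w/v).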

NCI-H441 [7] = experiment: Antimigratory activity against human NCI-H441 cells assessed as reduction in wound closure at 10 to 30 uM after 24 hrs by light microscopic method; format: functional, cell-based
Summary of the method: (§3)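 Confluent monolayers in 12-well plates were scratched with a sterile pipette tip, then treated with DMSO vehicle or compound for 24 h. Wounds photographed by digital camera on a light microscope.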

NCI-H441 [8] = experiment: Induction of apoptosis in human NCI-H441 cells assessed as necrotic cells at 30 uM after 48 hrs by Annexin V-FITC/propidium iodide staining based flow cytometry (reference value: 1.79%); format: functional
NCI-H441 [9] = experiment: Induction of apoptosis in human NCI-H441 cells assessed as live cells at 30 uM after 48 hrs by Annexin V-FITC/propidium iodide staining based flow cytometry (reference value: 88.5%); format: functional
[10] = molecular target: T2, NAD-dependent protein deacetylase sirtuin-2 (Homo sapiens) (UniProt Q8IXJ6); experiment: Inhibition of SIRT2 in human NCI-H441 cells assessed as increase in acetylated alpha-tubulin level after 72 hrs by Western blot analysis; format: cell-based
T2 sequence (whole entry): T1 sequence (Q8IXJ6 whole entry)
Summary of the method: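 H441 cells (ATCC, passaged <6 months after resuscitation) exposed to compound for 72 h. Whole-cell lysates separated by SDS-PAGE, transferred to PVDF and probed with anti-Ac-α-tubulin and anti-α-tubulin (1:1,000), then HRP secondaries (1:5,000) with ECL detection. Ac-α-tubulin normalized to α-tubulin, expressed relative to untreated control set to 1.0.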

NCI-H441 [11] = experiment: Antiproliferative activity against human NCI-H441 cells after 72 hrs by MTT assay; format: functional, cell-based; conditions: NCI-H441, 72 h
Summary of the method: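 Cells in 96-well plates given DMSO vehicle or a range of compound concentrations for 72 h. MTT reagent (5 mg/mL stock) added, then 4 h at 37 °C. Formazan dissolved overnight in 20% acidified SDS (w/v), absorbance read at 570 nm. IC50 taken from the viability profile.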

NCI-H441 [12] = experiment: Anti-invasive activity against human NCI-H441 cells at 30 uM after 48 hrs by crystal violet staining based transwell assay; format: functional, cell-based; summary of the method: as §2
NCI-H441 [13] = experiment: Anticlonogenic activity against human NCI-H441 cells at 10 to 30 uM after 2 weeks by crystal violet staining based assay; format: functional, cell-based; summary of the method: as §1
NCI-H441 [14] = experiment: Antimigratory activity against human NCI-H441 cells assessed as reduction in wound closure at 30 uM after 24 hrs by light microscopic method; format: functional, cell-based; summary of the method: as §3

Structure (SMILES) | IC50 ([1]; read-out: IC50) | also measured
Cn1cc(C(=O)Nc2ccc(OCc3cccc(NC(=O)COc4cccc5ccccc45)c3)cc2)cn1 | > 300 µM | 
Cc1cc(C)nc(SCC(=O)Nc2cccc(COc3ccc(NC(=O)CCN[C@@H]4CCCC[C@H]4O)cc3)c2)n1 | > 300 µM | 
Cn1nnnc1SCC(=O)Nc1cccc(COc2ccc(NC(=O)c3cccs3)cc2)c1 | 44.5 µM | 
Cn1cc(C(=O)Nc2ccc(OCc3cccc(NC(=O)CSc4nnc5ccccn45)c3)cc2)cn1 | > 300 µM | 
Cc1cc(C)nc(SCC(=O)Nc2cccc(COc3ccc(NC(=O)CCCNC(=O)OC(C)(C)C)cc3)c2)n1 | > 300 µM | 
CNC(=S)NCCCC(=O)Nc1ccc(OCc2cccc(NC(=O)CSc3nc(C)cc(C)n3)c2)cc1 | 9.56 µM | 
Cc1cc(C)nc(SCC(=O)Nc2cccc(COc3ccc(NC(=O)CCNC(=O)OC(C)(C)C)cc3)c2)n1 | 300 µM | 
Cc1cc(C)nc(SCC(=O)Nc2cccc(COc3ccc(NC(=O)C4CCOCC4)cc3)c2)n1 | 1.32 µM | 
Cc1cc(C)cc(OCC(=O)Nc2cccc(COc3ccc(NC(=O)c4cccs4)cc3)c2)c1 | > 300 µM | 
O=C(COc1cccc2ccccc12)Nc1cccc(COc2ccc(NC(=O)c3cccs3)cc2)c1 | > 300 µM | 
COc1cccc(SCC(=O)Nc2cccc(COc3ccc(NC(=O)c4cccs4)cc3)c2)c1 | > 300 µM | 
Cc1cc(C)nc(SCC(=O)Nc2cccc(COc3cccc(NC(=O)c4cnn(C)c4)c3)c2)n1 | 93.7 µM | Activity (NCI-H441 [2]): 7.39%; Activity (NCI-H441 [3]): 2.61%; Activity (NCI-H441 [4]): inactive; Activity (NCI-H441 [12]): inactive; Activity (NCI-H441 [8]): 2.21%; Activity (NCI-H441 [13]): inactive; Activity (NCI-H441 [9]): 87.8%; Activity (NCI-H441 [14]): inactive; IC50 (NCI-H441 [11]): > 100 µM
Cc1cc(C)nc(SCC(=O)Nc2cccc(COc3cccc(NC(=O)C4CCCN4C(=O)OC(C)(C)C)c3)c2)n1 (centres undefined) | 15.2 µM | 
CC(C)n1cnc(SCC(=O)Nc2cccc(COc3ccc(NC(=O)c4cccs4)cc3)c2)n1 | 142 µM | 
O=C(CSc1nnc2ccccn12)Nc1cccc(COc2ccc(NC(=O)c3cccs3)cc2)c1 | > 300 µM | 
O=C(CSc1nc[nH]n1)Nc1cccc(COc2ccc(NC(=O)c3cccs3)cc2)c1 | > 300 µM | 
Cc1cc(C)nc(SCC(=O)Nc2cccc(COc3ccc(NC(=O)CCCN[C@@H]4CCCC[C@H]4O)cc3)c2)n1 | 175 µM | 
Cc1cc(C)nc(SCC(=O)Nc2cccc(COc3cccc(NC(=O)C4CCCN4)c3)c2)n1 (centres undefined) | 142 µM | 
CNC(=S)NCCC(=O)Nc1ccc(OCc2cccc(NC(=O)CSc3nc(C)cc(C)n3)c2)cc1 | 11.7 µM | 
Cc1cc(C)nc(SCC(=O)Nc2cccc(COc3ccc(NC(=O)C4CCCN4C(=O)OC(C)(C)C)cc3)c2)n1 (centres undefined) | 76.1 µM | 
Cc1cccc(SCC(=O)Nc2cccc(COc3ccc(NC(=O)c4cccs4)cc3)c2)c1 | > 300 µM | 
Cc1cc(C)nc(SCC(=O)Nc2cccc(COc3cccc(NC(=O)C4CCOCC4)c3)c2)n1 | 169 µM | 
CC(C)n1ncnc1SCC(=O)Nc1cccc(COc2ccc(NC(=O)c3cccs3)cc2)c1 | 270 µM | 

Continued, in another order:

IC50 ([1]; read-out: IC50) | Structure (SMILES) | also measured
> 300 µM | Cc1cc(C)nc(SCC(=O)Nc2cccc(COc3ccc(NC(=O)CNC(=O)OCc4ccccc4)cc3)c2)n1 | 
0.815 µM | Cc1cc(C)nc(SCC(=O)Nc2cccc(COc3ccc(NC(=O)c4cnn(C)c4)cc3)c2)n1 | Activity (NCI-H441 [2]): 7.22%; Activity (NCI-H441 [3]): 2.69%; Activity (NCI-H441 [4]): Active; Activity (NCI-H441 [5]): Active; Activity (NCI-H441 [6]): Dose-dependent effect; Activity (NCI-H441 [7]): Active; Activity (NCI-H441 [8]): 2.26%; Activity (NCI-H441 [9]): 87.8%; inhibition [10]: Dose-dependent effect; IC50 (NCI-H441 [11]): 3.93 µM
128 µM | Cc1cc(C)nc(SCC(=O)Nc2cccc(COc3cccc(NC(=O)c4cccs4)c3)c2)n1 | 
3.1 µM | Cc1cc(C)nc(SCC(=O)Nc2cccc(COc3ccc(NC(=O)c4ccco4)cc3)c2)n1 | 
29.4 µM | Cc1cc(C)nc(SCC(=O)Nc2cccc(COc3ccc(NC(=O)c4ccccn4)cc3)c2)n1 | 
70.6 µM | Cc1cc(C)nc(SCC(=O)Nc2cccc(COc3ccc(NC(=O)CCCN)cc3)c2)n1 | 
300 µM | Cc1cc(C)nc(SCC(=O)Nc2cccc(COc3ccc(NC(=O)CCN)cc3)c2)n1 | 
> 300 µM | CC(=O)NCC(=O)Nc1ccc(OCc2cccc(NC(=O)CSc3nc(C)cc(C)n3)c2)cc1 | 
123 µM | Cc1cc(C)nc(SCC(=O)Nc2cccc(COc3cccc(NC(=O)c4ccco4)c3)c2)n1 | 
41.3 µM | Cc1cc(C)nc(SCC(=O)Nc2cccc(COc3ccc(NC(=O)C4CCCN4)cc3)c2)n1 (centres undefined) | 
3.41 µM | Cc1cc(C)nc(SCC(=O)Nc2cccc(COc3ccc(NC(=O)c4cccs4)cc3)c2)n1 | 
> 300 µM | Cc1cc(C)nc(SCC(=O)Nc2cccc(COc3cccc(NC(=O)c4ccccn4)c3)c2)n1 | 
110 µM | CCOCC(=O)Nc1ccc(OCc2cccc(NC(=O)CSc3nc(C)cc(C)n3)c2)cc1 | 
100 µM | Cc1cc(C)nc(SCC(=O)Nc2cccc(COc3ccc(NC(=O)OC(C)(C)C)cc3)c2)n1 | 
89.3 µM | C/C=C/C(=O)Nc1ccc(OCc2cccc(NC(=O)CSc3nc(C)cc(C)n3)c2)cc1 | 
25.9 µM | Cc1cc(C)nc(SCC(=O)Nc2cccc(COc3ccccc3)c2)n1 | IC50 ([1]; read-out: pIC50 (converted)): 26.3 µM
